Compound activity as filed in PubChem BioAssay.
UBC13 polyUb – human UBC13 polyubiquitination inhibition; inhibition, % at 20 µM; AID 485273; UBC13 polyubiquitin chain formation, TR-FRET; P61088; actives 0.47% (n = 330,000); in the data active = inhibition above about 45%, passing the limit was not always enough; inconclusive = no clear call, values can overlap the other calls
FID counter – counter-screen for HCV NS3 helicase inhibitors: DNA intercalator displacement. AID 1845. actives 0.17% (n = 290,000). inhibition, % at 7.9 µM. DNA fluorescent intercalator displacement, fluorescence; in the data active = inhibition above about 37%;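 also: higher means more ethidium bromide displaced from hairpin DNA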
Apaf1 inhib – inhibitors of human Apaf-1 apoptosome. O14727. reconstituted apoptosome caspase-3 activity, DEVD-Rh110 fluorescence. inhibition, % at 20 µM. actives 0.71% (n = 330,000); active = inhibition of at least 40% at 20 µM
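System: reconstituted apoptosome with Apaf-1, cytochrome c, caspase-9, procaspase-3, dATP; Signal: Rh110 fluorescence intensity; Schedule: 30 min compound preincubation, 50 min activation, room temperature; Reagent: cytochrome c trigger plus (Z-DEVD)2-Rh110 caspase-3 substrate.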
Neddyl block – inhibitors of human cullin neddylation | P61081+Q13564 | TR-FRET cullin neddylation, biochemical | calls only at 25 µM | AID 651699 | actives 0.58% (n = 360,000); in the data active = inhibition above about 36%
Target sequence (P61081 whole entry, looked up): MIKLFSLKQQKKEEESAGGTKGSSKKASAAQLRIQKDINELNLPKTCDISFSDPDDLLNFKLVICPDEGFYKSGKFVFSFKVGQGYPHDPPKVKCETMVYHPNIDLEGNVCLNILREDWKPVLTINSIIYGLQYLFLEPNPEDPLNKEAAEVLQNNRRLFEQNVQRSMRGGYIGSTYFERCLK
Target sequence (Q13564 whole entry, looked up): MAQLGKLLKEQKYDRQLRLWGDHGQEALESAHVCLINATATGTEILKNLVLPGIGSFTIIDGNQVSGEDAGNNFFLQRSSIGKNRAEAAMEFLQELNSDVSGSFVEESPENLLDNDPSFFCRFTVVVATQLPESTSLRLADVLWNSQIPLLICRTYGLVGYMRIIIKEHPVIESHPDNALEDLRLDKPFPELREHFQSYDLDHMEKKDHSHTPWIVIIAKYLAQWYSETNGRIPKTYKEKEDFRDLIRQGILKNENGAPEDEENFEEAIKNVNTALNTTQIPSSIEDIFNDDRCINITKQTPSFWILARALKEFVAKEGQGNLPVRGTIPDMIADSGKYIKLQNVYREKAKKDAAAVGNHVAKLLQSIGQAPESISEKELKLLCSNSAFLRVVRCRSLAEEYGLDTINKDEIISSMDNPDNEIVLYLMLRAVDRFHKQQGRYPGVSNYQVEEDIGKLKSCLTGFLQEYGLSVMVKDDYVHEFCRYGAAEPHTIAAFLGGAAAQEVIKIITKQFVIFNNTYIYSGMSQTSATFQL
RAD54 inh – blocks human RAD54 Holliday junction branch migration; Q92698; FAM/BHQ fluorescence; inhibition, % at 10.4 µM; actives 0.14% (n = 360,000); AID 602329;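 active = mean normalized replicate activity at least 40 and at least half of replicates scoring 40 or more; inconclusive = only one of the two criteria met; inactive = mean below 40 and under half of replicates reaching 40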;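 also: inhibitors cause a drop in the FAM fluorescence signal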
RAD52 anneal inh – RAD52 (human) annealing inhibition | P43351 | recombinant RAD52 DNA annealing, FRET fluorescence | inhibition, % at 18.7 µM | actives 0.46% (n = 360,000);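 active = every replicate showing at least 50% inhibition; inconclusive = mean inhibition at least 50% but not in every replicate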
Casp3 UBC13 ctr – inhibits human caspase-3 in UBC13 counter-screen; shares compounds with UBC13 polyUb; inhibition, % at 20 µM; Recombinant caspase-3, Caspase-Glo 3/7 luminescence, 60 min; actives 4% (n = 1,400); AID 488856;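 active = mean inhibition across replicates above about 26%, limit read from the data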
UBC13 conf – human UBC13 polyubiquitin inhibition, confirmed | inhibition, % at 10 µM | actives 68% (n = 1,400) | shares compounds with UBC13 polyUb | AID 488859 | UBC13 polyubiquitination, TR-FRET, biochemical; in the data active = inhibition above about 45%; inconclusive = no clear call, values can overlap the other calls
A number is an active result; 0 = inactive; ? = inconclusive; - = no result shown. This is a sample that favours compounds with a hit; in the whole collection about 1.6% have one here.

SMILES	UBC13 polyUb	FID counter	Apaf1 inhib	Neddyl block	RAD54 inh	RAD52 anneal inh	Casp3 UBC13 ctr	UBC13 conf
Cc1ncc(CO)c(/C=N/NC(=S)Nc2ccc(Cl)c(Cl)c2)c1O	51	0	0	0	-	0	0	0
O=C(CCCCn1c(=O)c2ccccc2n(Cc2ccccc2F)c1=O)NC1CCN(Cc2ccccc2)CC1	100	0	0	0	0	0	0	107
COc1ccccc1CNC(=O)C[C@H]1C[C@@H]2c3cc(NC(=O)NC4CCCC4)ccc3O[C@@H]2[C@H](CO)O1	-	-	-	-	0	0	-	-
C[C@H]1CN([C@@H](C)CO)C(=O)c2cccc(NC(=O)CCCCCC(=O)Nc3ccccc3N)c2O[C@@H]1CN(C)Cc1ccc(Oc2ccccc2)cc1	-	-	-	-	-	0	-	-
O=C(C[n+]1ccc(/C=C/c2ccccc2)cc1)c1ccc2c(c1)OCCO2	53	0	0	0	0	76	0	0
CCCCN1CCc2c1nc1ccc(Br)cc1c2N	55	0	0	0	0	0	0	?
CO[C@H]1CN(C)C(=O)c2ccc(NC(=O)Nc3ccccc3F)cc2OC[C@H](C)NC[C@@H]1C	-	-	-	-	0	0	-	-
Cc1ncc(CO)c(/C=N/NC(=S)Nc2cccc(Cl)c2)c1O	0	0	0	-	-	-	-	-
CN1c2ccc(C3=CCCCC3)cc2[C@@H]2[C@@H](CCN2S(=O)(=O)c2ccccc2)[C@H]1CO	-	-	-	-	0	0	-	-
Cc1cc(N2CCOCC2)nc(N2CCOCC2)c1C#N	-	-	-	0	0	0	-	-
CCN(CC)C(=O)c1sc2nc(-c3ccccn3)[nH]c(=O)c2c1C	0	-	0	0	0	0	-	-
CCCCN(CC)CCCNC(=O)c1cc2c(=O)n(CC)c3ccccc3c2s1	50	0	0	-	0	0	0	62
COc1ccc(S(=O)(=O)N(CC(=O)O)c2ccccc2)cc1	0	0	0	0	0	0	-	-
CCNC(=O)C[C@H]1CC[C@H]2[C@@H](COc3ccc(NC(=O)c4ccc(F)cc4)cc3C(=O)N2C)O1	-	-	-	-	0	0	-	-
CC(=O)NC(C)c1cc(Cl)c2ccccc2c1O (stereo not given)	63	-	0	-	0	0	0	47
COC(=O)[C@H]1[C@H](CO)[C@H]2Cn3c(ccc(C4=CCCC4)c3=O)[C@H]2N1C(=O)C1CC1	-	-	-	-	0	0	-	-
NC(=S)N=Nc1c(O)n(Cc2ccc(F)cc2)c2ccccc12	73	0	0	0	-	-	0	75
CC(=O)N(C)C[C@H]1Oc2ncc(C#Cc3ccccn3)cc2C(=O)N([C@@H](C)CO)C[C@@H]1C	-	-	-	-	0	0	-	-
Nc1nc2c(s1)CCCCCCCCCC2	0	0	0	0	0	0	-	-
CC(C)c1cn(CC[C@@H]2CC[C@@H](NC(=O)C3CCOCC3)[C@@H](CO)O2)nn1	-	-	-	-	-	0	-	-
COc1cccc(S(=O)(=O)N(C)C[C@@H]2OCc3ccccc3-c3ccccc3C(=O)N([C@H](C)CO)C[C@@H]2C)c1	-	-	-	-	0	0	-	-
C#CCOCCOCCOCCNc1nc(N2CCN(C(=O)C([C@@H](C)CC)n3cc(C(N)COC(=O)C(F)(F)F)nn3)CC2)nc(N2CCN(C(=O)[C@H](Cc3cc4ccccc4[nH]3)n3cc(C(N)CO)nn3)CC2)n1 (stereo not given in full)	69	-	49	-	-	-	0	0
c1coc(-c2nc(-c3ccco3)c(-c3ccco3)nc2-c2ccco2)c1	77	0	63	0	0	-	0	64
CNCCC(Oc1ccc(C(F)(F)F)cc1)c1ccccc1 (stereo not given)	50	0	0	0	0	0	0	0
CCn1c(=O)c(C(=O)NCCN2CCCCC2)c(O)c2ccccc21	48	0	0	0	0	-	0	55
SMILES	UBC13 polyUb	FID counter	Apaf1 inhib	Neddyl block	RAD54 inh	RAD52 anneal inh	Casp3 UBC13 ctr	UBC13 conf
N#C/C(=C\c1ccc2c(c1)OCO2)C(N)=S	0	0	0	0	0	0	-	-
O=C1/C(=C/c2cccc([N+](=O)[O-])c2)CSc2ccc(Cl)cc21	48.6	0	0	0	-	0	0	82.7
Oc1[nH]c2ccc(Br)cc2c1N=NC(=S)NCC1CCCO1 (stereo not given)	79	0	0	0	0	0	0	97
NC(=S)N=Nc1c(O)n(Cc2ccc(Br)cc2)c2ccccc12	46	0	0	0	-	-	0	0
CCCN(CCC)CCCNC(=O)c1cc2c(=O)n(CC)c3ccccc3c2s1	47	0	0	-	0	0	0	0
CCCCNC(=O)c1cn(CC)c2cc(N3CCN(C)CC3)c(F)cc2c1=O	0	0	0	-	0	0	-	-
CC(CCc1ccccc1)NCc1cccc2ccccc12 (stereo not given)	0	0	0	0	0	0	-	-
COc1ccc(Nc2nc(N3CCCC3)c3ccccc3n2)cc1	50.8	0	0	0	-	-	0	48.8
CC[n+]1c(/C=C2/C=C(C)CC(C)C2)sc2ccccc21 (stereo not given)	0	0	0	0	-	0	-	-
CCCCN(CC)CCNC(=O)c1cc2c(=O)n(CC)c3ccccc3c2s1	72	0	0	-	0	0	0	91
CO[C@@H]1CN(C)C(=O)c2cc(NC(=O)c3ccccc3)ccc2OC[C@@H](C)NC[C@H]1C	-	-	-	-	0	0	-	-
CNC[C@@H]1Oc2c(NC(=O)c3ccncc3)cccc2C(=O)N([C@@H](C)CO)C[C@@H]1C	-	-	-	-	0	0	-	-
CCN1CCN(c2ccc(S(=O)(=O)N3CCCCC3)cc2NC(=O)/C=C/c2ccc(F)cc2)CC1	0	-	0	0	0	0	-	-
CCC(=O)NC(c1cc(Cl)c2ccccc2c1O)C(C)C (stereo not given)	71	-	0	-	0	0	0	56
CCCCN(CC)CCNC(=O)c1cc2c(=O)n(C)c3ccccc3c2s1	70	0	0	-	0	0	0	80
